The target in assay [1] is Thymidylate kinase (Homo sapiens) (UniProt P23919). Put plainly: In Vitro inhibition of […] (TMPKh); No inhibition at 4000 uM.
For assay [2], the target named is T1, Thymidylate kinase (Mycobacterium tuberculosis, UniProt P9WKE1).
T1 sequence (P9WKE1 whole entry): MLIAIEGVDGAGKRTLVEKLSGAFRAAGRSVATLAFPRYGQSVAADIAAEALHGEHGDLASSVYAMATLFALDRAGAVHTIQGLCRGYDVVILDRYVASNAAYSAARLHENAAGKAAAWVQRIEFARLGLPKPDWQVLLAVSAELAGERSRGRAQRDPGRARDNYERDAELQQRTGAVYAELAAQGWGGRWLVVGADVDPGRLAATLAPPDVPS
Put plainly: In Vitro inhibition of Thymidine […] Kinase of Mycobacterium tuberculosis (TMPKm). An outline of the steps:
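Recombinant TMPKmt or human TMPKh overexpressed in E. coli. ATP was fixed at 0.5 mM and dTMP at 0.05 mM; analogues were varied over 0.01–4 mM.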

Assay [3] in a line: ratio of Ki (Ki TMPKh / KiTMPKmt) was determined.
Assay [4] is described as follows: ratio of Ki (Km TMPKh / Ki TMPKmt) was determined.
Assay [5] is described as follows: ratio of Km (Km TMPKh / Km TMPKmt) was determined.

Molecules are shown by their SMILES.

Chain of Thymidylate kinase (Homo sapiens) (P23919 whole entry, looked up): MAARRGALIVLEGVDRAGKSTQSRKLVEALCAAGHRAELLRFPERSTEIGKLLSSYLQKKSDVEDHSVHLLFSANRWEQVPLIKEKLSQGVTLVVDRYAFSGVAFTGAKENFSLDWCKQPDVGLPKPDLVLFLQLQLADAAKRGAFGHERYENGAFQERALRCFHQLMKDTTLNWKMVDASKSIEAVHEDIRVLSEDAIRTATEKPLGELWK

For `Cc1cn([C@@H]2O[C@H](CO)[C@@H](CN=[N+]=[N-])[C@H]2O)c(=O)[nH]c1=O`, the NI result in assay [1] was “No inhibition at 4000 uM”. In assay [2], this compound returned a Ki of 770 µM.
Regarding `Cc1cn([C@H]2C[C@H](CN)[C@@H](COP(=O)(O)O)O2)c(=O)[nH]c1=O`, the SI in assay [3] is 0.4. Moreover, the Ki in assay [2] worked out at 10.5 µM.
As to `Cc1cn([C@H]2C[C@H](CN=[N+]=[N-])[C@@H](COP(=O)(O)O)O2)c(=O)[nH]c1=O`, in assay [3], the SI came out at 2.7. The compound also displayed a Ki in assay [2] of 12 µM.
`Cc1cn([C@H]2C[C@H](CF)[C@@H](CO)O2)c(=O)[nH]c1=O`: in assay [3], the SI is 21.6. The same compound showed a Ki in assay [2] of 45 µM.
In assay [2], `Cc1cn([C@@H]2O[C@H](COP(=O)(O)O)[C@@H](CN=[N+]=[N-])[C@H]2O)c(=O)[nH]c1=O` yielded a Ki of 116 µM.
Turning to `Cc1cn([C@H]2C[C@H](CO)[C@@H](CO)O2)c(=O)[nH]c1=O`, in assay [3], the SI was 10. This compound showed a Ki in assay [2] of 41 µM.
`Cc1cn([C@H]2C[C@H](N=[N+]=[N-])[C@@H](CO)O2)c(=O)[nH]c1=O` [ZIDOVUDINE] yielded a Ki in assay [2] of 28 µM.
Consider `Cc1cn([C@H]2C[C@H](CN)[C@@H](CO)O2)c(=O)[nH]c1=O`, for which the SI in assay [3] came out at 3.9. Moreover, the affinity in assay [2], expressed as Ki, was 57 µM.
`Cc1cn([C@H]2C[C@H](CCO)[C@@H](CO)O2)c(=O)[nH]c1=O` gave a Ki in assay [2] of 156 µM.
Regarding `Cc1cn([C@H]2C[C@H](CO)[C@@H](COP(=O)(O)O)O2)c(=O)[nH]c1=O`, the SI in assay [3] was 1.5. In assay [2], this compound came in with a Ki of 29 µM.
Take `Cc1cn([C@@H]2O[C@H](COP(=O)(O)O)[C@@H](CN)[C@H]2O)c(=O)[nH]c1=O`: the SI in assay [3] turned out to be 0.9. In assay [2], this compound returned a Ki of 315 µM.
Regarding `Cc1cn([C@H]2C[C@H](N=[N+]=[N-])[C@@H](COP(=O)(O)O)O2)c(=O)[nH]c1=O`, in assay [4], the SI turned out to be 1.2.
Turning to `Cc1cn([C@H]2C[C@H](CF)[C@@H](COP(=O)(O)O)O2)c(=O)[nH]c1=O`, the SI in assay [3] was found to be 2.7. This compound displayed a Ki in assay [2] of 15 µM.
Regarding `Cc1cn([C@H]2C[C@H](O)[C@@H](COP(=O)(O)O)O2)c(=O)[nH]c1=O`, the SI in assay [5] was found to be 1.1.
For `Cc1cn([C@H]2C[C@H](CN=[N+]=[N-])[C@@H](CO)O2)c(=O)[nH]c1=O`, in assay [3], the SI was 26. For the same compound, the Ki in assay [2] was found to be 40 µM.
In the same order, the values of `Cc1cn([C@@H]2O[C@H](CO)[C@@H](CN)[C@H]2O)c(=O)[nH]c1=O` are 0.3 and 393 µM.

Values taken from ChEMBL document CHEMBL1145067, “3'-C-branched-chain-substituted nucleosides and nucleotides as potent inhibitors of Mycobacterium tuberculosis thymidine monophosphate kinase” (J Med Chem, 2003).
